Calls of active or inactive are those of the source.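 The calls were made as follows, unless noted: active = GFP response above 150% of the DMSO level; inconclusive = fewer than 70 events counted for a yeast strain; inactive = the rest.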

A short description of assay [1]: RPL19A-GFP modulators, yeast TOR pathway, confirmation, cell-based, S. cerevisiae, flow cytometry, cherry picks, mother/daughter gates (AID 2270;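 active = GFP response below 50% of the DMSO control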). The note with it: S. cerevisiae RPL19A-GFP strain, 3 h, at 10 µM, stronger effect = lower value, 100 = same GFP as DMSO wells. (A flow cytometer gives signals particle by particle.)
A short description of assay [2]: LAP4-GFP expression modulators in yeast, confirmation, cell-based, cherry picks, flow cytometry, mother/daughter gates (AID 2271;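 active = GFP response above 150% of the DMSO control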;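 also: ratio of sample to DMSO plate mean so 100% equals DMSO level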). The settings on record: S. cerevisiae LAP4-GFP strain, 3 h, at 10 µM, stronger effect = higher value, 100 means same as DMSO control. An outline of the steps:
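System: Alexa 633-stained baker's yeast GFP-fusion strain / Medium: synthetic complete (SC) yeast growth medium / Doses: compound at 10 µM, single point / Times: 3 h treatment at 30 °C with rotation / Detection: HT flow cytometry, GFP fluorescence channel / Benchmarks: DMSO-only negative wells, rapamycin 400 ng/mL positive wells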

A short description of assay [3]: modulators of MEP2-GFP levels in yeast, confirmation, S. cerevisiae, flow cytometry GFP, cherry picks (AID 2272;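 active = GFP response above 150% of the DMSO control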;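 also: ratio of well signal to plate DMSO mean so 100% equals DMSO level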). The settings on record: S. cerevisiae MEP2-GFP strain, 3 h, at 10 µM, stronger effect = higher value.
Assay [4] in a line: AGP1-GFP expression modulators, hit retest, confirmation, cell-based, flow cytometry, S. cerevisiae, cherry picks (AID 2273).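 Also: median GFP channel fluorescence over the whole cell population gate.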 The note with it: S. cerevisiae AGP1-GFP strain, 3 h, at 10 µM.
Assay [5] is described as follows: modulators of CIT2-GFP expression in yeast, confirmation, S. cerevisiae, GFP fusion, cherry picks, mother/daughter gates (AID 2274). The note with it: S. cerevisiae CIT2-GFP strain, flow cytometry, 3 h, at 10 µM, stronger effect = higher value.
[6] abbreviates: measured here: daughter cell gate.
[7] abbreviates: measured here: mother cell gate.
Setting [8] is: measured here: daughter cell gate response.
The mark [9] stands for this setting: measured here: mother cell gate response.

On to `O=C(Nc1cccc(Cl)c1N1CCCC1)c1ccc([N+](=O)[O-])o1`, for which the GFP response vs DMSO in assay [1] was 99.2% (inactive); in assay [1] (setting [6]), 96.4%; in assay [1] (setting [7]), 95.8%; in assay [3], 100% (inactive). Further, the results for the GFP response relative to DMSO in assay [2], in assay [2] (setting [8]) and in assay [2] (setting [9]) were 99.2% (inactive), 92.8% and 96.1%, respectively. Besides, the GFP response, % of DMSO is 97.6% (inactive) in assay [4], 99.7% (inactive) in assay [5], 99.1% in assay [5] (setting [6]) and 91.4% in assay [5] (setting [7]).
Consider `CCOc1cccc(C(=O)Nc2ccc(NC(=O)c3cc4ccccc4o3)c(OC)c2)c1`, for which the GFP response vs DMSO is 96.2% (inactive) in assay [1], 96.4% in assay [1] (setting [6]), 97.2% in assay [1] (setting [7]) and 98.3% (inactive) in assay [3]. Besides, the GFP response relative to DMSO in assay [2] is 91.5% (inactive); in assay [2] (setting [8]), 91.2%; in assay [2] (setting [9]), 90.8%. The GFP response, % of DMSO in assay [4] is 94.8% (inactive); in assay [5], 103% (inactive); in assay [5] (setting [6]) it was 103%; in assay [5] (setting [7]) it was 102%.
`N#C/C(=C\c1c(N(Cc2ccccc2)Cc2ccccc2)nc2ccccn2c1=O)C(N)=O`: the GFP response vs DMSO in assay [1] is 98.4% (inactive); in assay [1] (setting [6]), 99.2%; in assay [1] (setting [7]), 98.2%; in assay [3], 102% (inactive). Besides, the GFP response relative to DMSO in assay [2] was 99.8% (inactive); in assay [2] (setting [8]), 97.2%; in assay [2] (setting [9]), 102%. The GFP response, % of DMSO was 104% (inactive) in assay [4], 106% (inactive) in assay [5], 101% in assay [5] (setting [6]) and 109% in assay [5] (setting [7]).
With `CC[n+]1cc(C)ccc1/C=C/c1ccc(N(C)C)cc1`, the GFP response vs DMSO in assay [1] was 104% (inactive); in assay [1] (setting [6]) it was 106%; in assay [1] (setting [7]), 103%; in assay [3] it was 162% (inactive). Also, the GFP response relative to DMSO in assay [2] is 134% (inactive); in assay [2] (setting [8]) it was 138%; in assay [2] (setting [9]), 128%. Further, the GFP response, % of DMSO in assay [4] was 104% (inactive); in assay [5] it was 134% (inactive); in assay [5] (setting [6]), 141%; in assay [5] (setting [7]) it was 126%.
As to `Cc1ccc(NC(=O)CC2SC(=O)N(c3ccccc3)C2=O)cc1` (stereo not drawn), the GFP response vs DMSO in assay [1] was 97.8% (inactive); in assay [1] (setting [6]), 101%; in assay [1] (setting [7]), 94.5%; in assay [3], 112% (inactive). In addition, the GFP response relative to DMSO in assay [2] was 142% (inactive); in assay [2] (setting [8]), 140%; in assay [2] (setting [9]) it was 143%. The GFP response, % of DMSO in assay [4] is 98.9% (inactive); in assay [5] it was 102% (inactive); in assay [5] (setting [6]) it was 104%; in assay [5] (setting [7]), 94.5%.
As to `CCOc1ccc(NC2=C(Cl)C(=O)N(Cc3ccccc3)C2=O)cc1`, the GFP response vs DMSO in assay [1] is 98.2% (inactive); in assay [1] (setting [6]), 98.3%; in assay [1] (setting [7]), 100%; in assay [3], 99.5% (inactive). Also, the figures for the GFP response relative to DMSO in assay [2], in assay [2] (setting [8]) and in assay [2] (setting [9]) were 102% (inactive), 96.5% and 102%, respectively. Besides, the GFP response, % of DMSO in assay [4] is 95.8% (inactive); in assay [5], 96.4% (inactive); in assay [5] (setting [6]) it was 98.3%; in assay [5] (setting [7]), 94.5%.
`Oc1ccc(N=Nc2ccccc2)o1`: the GFP response vs DMSO is 111% (inactive) in assay [1], 113% in assay [1] (setting [6]), 106% in assay [1] (setting [7]) and 124% (inactive) in assay [3]. Besides, the GFP response relative to DMSO is 180% (active) in assay [2], 153% in assay [2] (setting [8]) and 173% in assay [2] (setting [9]). In addition, the GFP response, % of DMSO is 111% (inactive) in assay [4], 118% (inactive) in assay [5], 119% in assay [5] (setting [6]) and 110% in assay [5] (setting [7]).
For the compound `COc1ccc(/C=C/C(=O)c2ccc(Cl)cc2)c(OC)c1`, the GFP response vs DMSO in assay [1] was 97.6% (inactive); in assay [1] (setting [6]), 98.9%; in assay [1] (setting [7]), 96.1%; in assay [3], 100% (inactive). For the same compound, the GFP response relative to DMSO in assay [2] is 104% (inactive); in assay [2] (setting [8]) it was 102%; in assay [2] (setting [9]), 106%. Also, the GFP response, % of DMSO is 90.2% (inactive) in assay [4], 99.7% (inactive) in assay [5], 99.1% in assay [5] (setting [6]) and 97.3% in assay [5] (setting [7]).
For the compound `O=[N+]([O-])c1cc(Cl)c2cccnc2c1O`, the GFP response vs DMSO in assay [1] was 100% (inactive); in assay [1] (setting [6]), 94.9%; in assay [1] (setting [7]) it was 102%; in assay [3], 118% (inactive). For the same compound, the GFP response relative to DMSO in assay [2] was 174% (active); in assay [2] (setting [8]), 141%; in assay [2] (setting [9]), 181%. The GFP response, % of DMSO in assay [4] was 100% (inactive); in assay [5], 99.3% (inactive); in assay [5] (setting [6]) it was 96.4%; in assay [5] (setting [7]) it was 94.5%.
Regarding `O=C(O)c1ccccc1C(=O)N1CCN(c2cccc(Cl)c2)CC1`, the GFP response vs DMSO in assay [1] was 97.2% (inactive); in assay [1] (setting [6]), 97%; in assay [1] (setting [7]), 98.1%; in assay [3] it was 97.5% (inactive). Besides, the GFP response relative to DMSO in assay [2] is 100% (inactive); in assay [2] (setting [8]), 97.9%; in assay [2] (setting [9]) it was 96.5%. Besides, the GFP response, % of DMSO in assay [4] was 95.4% (inactive); in assay [5] it was 96.4% (inactive); in assay [5] (setting [6]) it was 98.3%; in assay [5] (setting [7]), 95.6%.
For `Cc1cc(C)nc(/N=c2/ssnc2Cl)c1`, the GFP response vs DMSO in assay [1] was 88.7% (inactive); in assay [1] (setting [6]), 87.3%; in assay [1] (setting [7]), 86.4%; in assay [3], 107% (inactive). The results for the GFP response relative to DMSO in assay [2], in assay [2] (setting [8]) and in assay [2] (setting [9]) were 142% (inactive), 131% and 143%, respectively. For the same compound, the GFP response, % of DMSO is 111% (inactive) in assay [4], 124% (inactive) in assay [5], 110% in assay [5] (setting [6]) and 116% in assay [5] (setting [7]).
In the case of `O=C(NNC(=O)C1CCCCC1)C(=O)NC1CCCCC1`, the GFP response vs DMSO in assay [1] is 99.1% (inactive); in assay [1] (setting [6]) it was 99.8%; in assay [1] (setting [7]), 99.3%; in assay [3], 112% (inactive). Moreover, the GFP response relative to DMSO in assay [2] was 98.8% (inactive); in assay [2] (setting [8]) it was 97.9%; in assay [2] (setting [9]), 97.5%. In addition, the GFP response, % of DMSO in assay [4] is 104% (inactive); in assay [5], 104% (inactive); in assay [5] (setting [6]), 102%; in assay [5] (setting [7]), 104%.
For the compound `COC(=O)c1ccc(Sc2ccccn2)c([N+](=O)[O-])c1`, the GFP response vs DMSO in assay [1] is 97.8% (inactive); in assay [1] (setting [6]) it was 101%; in assay [1] (setting [7]) it was 97.7%; in assay [3], 109% (inactive). For the same compound, the GFP response relative to DMSO was 99.5% (inactive) in assay [2], 101% in assay [2] (setting [8]) and 100% in assay [2] (setting [9]). The GFP response, % of DMSO in assay [4] was 98% (inactive); in assay [5] it was 105% (inactive); in assay [5] (setting [6]) it was 105%; in assay [5] (setting [7]) it was 104%.

The values above are taken from PubChem BioAssay.
